pIC50: −log10 of the molar value.
Experiments:
[1] = test system: Trypanosoma brucei; experiment: Antitrypanosomal activity against wild type Trypanosoma brucei bloodstream form assessed as growth inhibition after 3 days by Alamar blue assay; type: functional, organism-based; settings: 72 h
Summary of the method: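 Bloodstream-form T. brucei seeded at 1 × 10³ per mL in growth medium with a range of test compound concentrations; 3 days at 37 °C, then alamarBlue added and incubation continued 16 h before reading.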

[2] = test system: Trypanosoma brucei; experiment: Activity of His-tagged Trypanosoma brucei nitroreductase assessed as oxidation of NADH
Summary of the method: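 Purified His-tagged T. brucei nitroreductase (TbNTR) incubated with test compound; NADH consumption followed as change in absorbance at 340 nm.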

[3] = test system: Trypanosoma brucei; experiment: Antitrypanosomal activity against Trypanosoma brucei bloodstream form overexpressing nitroreductase assessed as growth inhibition after 3 days by Alamar blue assay; type: functional, organism-based; settings: 72 h
Summary of the method: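 Bloodstream-form T. brucei induced to express elevated nitroreductase, with non-induced parasites as controls. Parasites seeded at 1 × 10³ mL⁻¹ in growth medium with a range of test-compound concentrations and incubated 3 days at 37 °C. alamarBlue was then added for a further 16 h as the viability read-out.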

Work on `NCCCC(N)(C(=O)O)C(F)F` (configuration not stated) [EFLORNITHINE] yielded a pIC50 [1] of 5.08 and an Activity [2] of 21 nmol/min/mg.

In the case of `NCCCC(N)(C(=O)OCc1ccc([N+](=O)[O-])cc1F)C(F)F` (configuration not stated), the pIC50 [1] was < 4.00 and the Activity [2] was 203 nmol/min/mg.

With `NCCCC(NC(=O)OCc1ccc([N+](=O)[O-])cc1F)(C(=O)O)C(F)F` (configuration not stated) the pIC50 [1] was < 4.00 and the Activity [2] was 227 nmol/min/mg.

For `NC(CCCNC(=O)OCc1ccc([N+](=O)[O-])cc1)(C(=O)O)C(F)F` (configuration not stated), the pIC50 [1] was < 4.00 and the Activity [2] was 33 nmol/min/mg.

`O=C(NCCCC(NC(=O)OCc1ccc([N+](=O)[O-])cc1)(C(=O)O)C(F)F)OCc1ccc([N+](=O)[O-])cc1` (configuration not stated) was tested, and the pIC50 [1] was < 4.00 and the Activity [2] was 140 nmol/min/mg.

In the case of `O=C(NCCCC(NC(=O)OCc1ccc([N+](=O)[O-])cc1F)(C(=O)O)C(F)F)OCc1ccc([N+](=O)[O-])cc1F` (configuration not stated), the pIC50 [1] was < 4.00 and the Activity [2] was 312 nmol/min/mg.

Compound `NC(CCCNC(=O)OCc1ccc([N+](=O)[O-])cc1F)(C(=O)O)C(F)F` (configuration not stated) has a pIC50 [3] of 4.40, a pIC50 [1] of 4.40 and an Activity [2] of 260 nmol/min/mg.

With `NCCCC(N)(C(=O)OCc1ccc([N+](=O)[O-])cc1)C(F)F` (configuration not stated) the pIC50 [1] was < 4.00 and the Activity [2] was 60 nmol/min/mg.

In the case of `NCCCC(NC(=O)OCc1ccc([N+](=O)[O-])cc1)(C(=O)O)C(F)F` (configuration not stated), the pIC50 [1] was < 4.00 and the Activity [2] was 42 nmol/min/mg.

Work on `CC1CS(=O)(=O)CCN1/N=C/c1ccc([N+](=O)[O-])o1` (configuration not stated) [NIFURTIMOX] yielded a pIC50 [3] of 6.59, a pIC50 [1] of 5.74 and an Activity [2] of 423 nmol/min/mg.

Source: ChEMBL document CHEMBL2163327, “Design, synthesis, and evaluation of potential prodrugs of DFMO for reductive activation” (Bioorg Med Chem Lett, 2012)
